Results gathered from unrelated publications.
Melanocortin receptor 4: Melanocortin receptor 4 (Mus musculus, UniProt P56450)
Tspo: Translocator protein (Tspo, Rattus norvegicus, UniProt P16257)
GLP2R: Glucagon-like peptide 2 receptor (GLP2R, Homo sapiens, UniProt O95838)

CSCC[C@H](NC(=O)[C@@H](NC(=O)[C@@H](N)Cc1ccc(O)cc1)C(C)C)C(=O)NCC(=O)O — EC50 (Melanocortin receptor 4; reporter gene, agonist): > 100 µM
CNC(=O)[C@@]12C[C@@H]1[C@@H](n1cnc3c(NC)nc(C#Cc4ccccc4)nc31)[C@H](O)[C@@H]2O — Ki (Tspo; ligand displacement, radioligand): > 10 µM
CSCC[C@H](N)C(=O)NCC(=O)N[C@@H](Cc1c[nH]cn1)C(=O)N[C@@H](Cc1ccccc1)C(=O)N[C@@H](CCCNC(=N)N)C(=O)N[C@@H](Cc1c[nH]c2ccccc12)C(=O)O — EC50 (Melanocortin receptor 4; reporter gene, agonist): 41.9 µM
O=C(OC[C@H]1OC[C@H](OC(=O)c2cc(O)c(O)c(O)c2)[C@@H](O)[C@@H]1O)c1cc(O)c(O)c(O)c1 — Kd (Replicase polyprotein 1ab, main protease (rep, Severe acute respiratory syndrome coronavirus 2, UniProt P0DTD1); binding, SPR): 1.18 µM
CNc1nc(C#Cc2ccccc2)nc2c1ncn2[C@H]1[C@H](O)[C@H](O)[C@@H]2C[C@@H]21 — Ki (Tspo; ligand displacement, radioligand): > 10 µM
O=C(Nc1ccncc1)c1cn(Cc2ccc(Cl)c(Cl)c2)c(=O)c2cnn(C3CCNCC3)c12 — Kd (Fascin (FSCN1, Homo sapiens, UniProt Q16658); binding, ITC): 0.045 µM
CNC(=O)[C@@]12C[C@@H]1[C@@H](n1cnc3c(NC4CC4c4ccccc4)nc(C#Cc4ccccc4)nc31)[C@H](O)[C@@H]2O (mixture of isomers) — Ki (Tspo; ligand displacement, radioligand): > 10 µM
O=C(O)CC(=O)C(=O)O — Kd (L-lactate dehydrogenase A chain (LDHA, Homo sapiens, UniProt P00338); binding, fluorescence): 642 µM
N=C(N)NCCC[C@H](NC(=O)[C@H](CC(=O)O)NC(=O)[C@H](Cc1c[nH]c2ccccc12)NC(=O)[C@H](CCCNC(=N)N)NC(=O)[C@H](Cc1ccccc1)NC(=O)[C@@H](N)Cc1c[nH]cn1)C(=O)N[C@@H](Cc1ccccc1)C(=O)NCC(=O)O — EC50 (Melanocortin receptor 4; reporter gene, agonist): 8.38 µM
O[C@@H]1[C@H](O)[C@@H]2C[C@@H]2[C@H]1n1cnc2c(NCCc3ccccc3)nc(C#Cc3ccccc3)nc21 — Ki (Tspo; ligand displacement, radioligand): > 10 µM
CSCC[C@H](NC(=O)[C@@H](NC(=O)[C@@H](N)Cc1ccc(O)cc1)C(C)C)C(=O)NCC(=O)N[C@@H](Cc1c[nH]cn1)C(=O)N[C@@H](Cc1ccccc1)C(=O)N[C@@H](CCCNC(=N)N)C(=O)N[C@@H](Cc1c[nH]c2ccccc12)C(=O)N[C@@H](CC(=O)O)C(=O)N[C@@H](CCCNC(=N)N)C(=O)O — EC50 (Melanocortin receptor 4; reporter gene, agonist): 0.66 µM
N#Cc1ccc(COc2cccc(C3CCN(Cc4nc5ccc(C(=O)O)cc5n4C[C@@H]4CCO4)CC3)n2)c(F)c1 — EC50 (GLP2R; cAMP, agonist): > 20 µM
CCOC(=O)[C@@]12C[C@@H]1[C@@H](n1ccc3c(NC4CC4)nc(C#Cc4ccccc4)nc31)[C@H](O)[C@@H]2O — Ki (Tspo; ligand displacement, radioligand): > 10 µM
N=C(N)NCCC[C@H](NC(=O)[C@@H](N)CC(=O)O)C(=O)N[C@@H](Cc1ccccc1)C(=O)NCC(=O)O — EC50 (Melanocortin receptor 4; reporter gene, agonist): > 100 µM
CC[C@H](C)[C@H](NC(=O)[C@H](CC(=O)O)NC(=O)[C@H](CO)NC(=O)[C@@H](NC(=O)[C@H](Cc1ccccc1)NC(=O)[C@@H](NC(=O)CNC(=O)[C@H](CC(=O)O)NC(=O)[C@H](C)NC(=O)[C@@H](N)Cc1c[nH]cn1)[C@@H](C)O)[C@@H](C)O)C(=O)N[C@@H](CC(N)=O)C(=O)N[C@@H](CCCCN)C(=O)N[C@H](C(=O)N[C@@H](CC(C)C)C(=O)N[C@@H](CC(=O)O)C(=O)N[C@@H](CC(=O)O)C(=O)N[C@@H](CCSC)C(=O)N[C@@H](C)C(=O)N[C@@H](C)C(=O)N[C@@H](CCCCN)C(=O)N[C@@H](CCC(=O)O)C(=O)N[C@@H](Cc1ccccc1)C(=O)N[C@@H](CC(C)C)C(=O)N[C@@H](CCCCN)C(=O)N[C@@H](Cc1c[nH]c2ccccc12)C(=O)N[C@@H](CC(C)C)C(=O)N[C@H](C(=O)N[C@@H](CC(N)=O)C(=O)N[C@H](C(=O)N[C@@H](CCCCN)C(=O)N[C@H](C(=O)N[C@H](C(=O)N[C@@H](CCC(N)=O)C(=O)O)[C@@H](C)O)C(C)C)[C@@H](C)O)[C@@H](C)CC)[C@@H](C)CC — EC50 (GLP2R; reporter gene, agonist, luciferase): 0.033 µM
